Calls of active or inactive are those of the source. No cut-off for these calls is given here.
Key:
Format in all cases: functional, cell-based
HeLa [1] = assay: Cytotoxicity against human HeLa cells after 48 hrs by MTT assay
In short: (§1)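 HeLa cells seeded at 10^4 per well and left to attach overnight. Cells were exposed for 4 h at 37 °C and 5% CO2 to serial dilutions or a single 120 µM level, made from 10 mg/mL DMSO stocks, or to 0.2% DMSO medium. They then grew 48 h in fresh DMEM. MTT (0.5 mg/mL) was added for 3 h in the dark, formazan was dissolved in DMSO, and A540 was read. Run in triplicate; IC50 reported.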

HeLa [2] = assay: Cytotoxicity against human HeLa cells at 120 uM after 48 hrs by MTT assay; in short: as §1
MCF7 [3] = assay: Cytotoxicity against human MCF7 cells at 120 uM after 48 hrs by MTT assay
MCF7 [4] = assay: Cytotoxicity against human MCF7 cells after 48 hrs by MTT assay; settings: MCF7, 48 h

CN1C(=O)[C@@](C)(O)[C@@H](O)[C@@H]1Cc1ccc2c(c1)CC(C(C)(C)O)O2 (stereo partly drawn)
IC50 (HeLa [1]): > 120 µM
Activity (HeLa [2]): inactive
Activity (MCF7 [3]): inactive
IC50 (MCF7 [4]): > 120 µM

CN1C(=O)[C@@](C)(O)C(=O)[C@@H]1Cc1ccc(O)cc1
IC50 (HeLa [1]): 48.2 µM
IC50 (MCF7 [4]): 100 µM

CN1C(=O)[C@@](C)(O)C(=O)[C@@H]1Cc1ccc2c(c1)CC(C(C)(C)O)O2 (stereo partly drawn)
IC50 (HeLa [1]): > 120 µM
Activity (HeLa [2]): inactive
Activity (MCF7 [3]): inactive
IC50 (MCF7 [4]): > 120 µM

CN1C(=O)[C@@](C)(O)[C@@H](O)[C@@H]1Cc1ccc(O)cc1
IC50 (HeLa [1]): 95.6 µM
IC50 (MCF7 [4]): 95.6 µM

O=c1[nH]cc(F)c(=O)[nH]1 [FLUOROURACIL]
IC50 (HeLa [1]): 10 µM

Reference: ChEMBL document CHEMBL1153743, “Pyrrolidinones from the ascomycete fungus Albonectria rigidiuscula” (J Nat Prod, 2009)
